Data published in ChEMBL document CHEMBL1125431, “2-substituted 3-(aminooxy)propanamines as inhibitors of ornithine decarboxylase: synthesis and biological activity” (J Med Chem, 1992).

What was measured:
[1] = target: T1, Ornithine decarboxylase (Rattus norvegicus, UniProt P09057); test: Inhibitory activity against Rat liver ornithine decarboxylase (ODC)
T1 sequence (P09057 whole entry): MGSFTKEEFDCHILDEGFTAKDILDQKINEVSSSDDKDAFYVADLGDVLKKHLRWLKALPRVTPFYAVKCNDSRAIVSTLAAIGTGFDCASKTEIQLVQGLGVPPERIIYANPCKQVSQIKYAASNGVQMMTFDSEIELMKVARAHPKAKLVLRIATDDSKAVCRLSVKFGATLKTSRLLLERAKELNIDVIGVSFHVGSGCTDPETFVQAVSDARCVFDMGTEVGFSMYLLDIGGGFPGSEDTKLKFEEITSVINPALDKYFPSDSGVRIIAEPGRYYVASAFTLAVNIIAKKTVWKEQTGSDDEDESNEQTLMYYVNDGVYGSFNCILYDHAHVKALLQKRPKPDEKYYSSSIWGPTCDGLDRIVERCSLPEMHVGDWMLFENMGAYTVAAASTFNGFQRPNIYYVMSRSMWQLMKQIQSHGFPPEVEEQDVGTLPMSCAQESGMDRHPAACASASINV
Procedure, shortened: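 Partially purified rat liver ODC. Reaction at 37 °C for up to 1 h in 100 mM Tris-HCl pH 7 with 4 mM EDTA, 4 mM DTT, 0.4 mM pyridoxal phosphate and 0.21 mM L-ornithine spiked with L-[1-¹⁴C]ornithine. Inhibitor, in 10 mM Tris pH 7, added with substrate. Released ¹⁴CO₂ trapped on alkali filter; acid stop; scintillation counting. IC50 by linear regression of log concentration versus % activity (95–5% range).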

[2] = tested on: T-24; test: Inhibitory activity against Human T24 bladder carcinoma cells; assay type: functional, cell-based
[3] = tested on: T-24; test: The compound was tested for anti proliferative activity against Human T24 bladder carcinoma cells; assay type: functional, cell-based

Row | Compound | IC50 [1] | IC50 [2] | IC50 [3]
1 | NCC(Cl)CON (configuration not stated) | 0.093 µM | 6.3 µM | 
2 | CS(=O)(=O)OC(CN)CON (configuration not stated) | 1.1 µM | 111 µM | 
3 | Cc1ncc(COP(=O)(O)O)c(/C=N/OCC(F)CN)c1O (configuration not stated) | 5.2 µM |  | 0.6 µM
4 | NCC(F)CON (configuration not stated) | 0.014 µM | 2.38 µM | 
5 | NCCCON | 0.035 µM | 8.34 µM | 
6 | Cc1ncc(COP(=O)(O)O)c(/C=N/OCC(O)CN)c1O (configuration not stated) | 24 µM |  | > 112 µM
7 | NCC(F)CNN (configuration not stated) | 3.3 µM | 163 µM | 

More lines, main results first:

Row | IC50 [1] | IC50 [2] | Compound | IC50 [3]
8 | 670 µM | 181 µM | NOCC(O)CON | 
9 | 0.049 µM | 20.5 µM | NC[C@@H](O)CON | 
10 | 1.9 µM | > 33.3 µM | CNCC(O)CON (configuration not stated) | 
11 | 0.039 µM | 24.4 µM | NCC(O)CON (configuration not stated) | 
12 | > 50 µM | > 36.6 µM | CN(C)CC(O)CON (configuration not stated) | 
13 | 8.4 µM | > 230 µM | C#CCNCC(O)CON (configuration not stated) | 
14 | 66 µM |  | CC(C)NCC(O)CON (configuration not stated) | > 45.2 µM
15 | 0.033 µM | 16.3 µM | NC[C@H](O)CON | 
16 | 21 µM |  | C=CCNCC(O)CON (configuration not stated) | > 230 µM
